Assay results from ChEMBL document CHEMBL1131164, “Potent cyano and carboxamido side-chain analogues of 1', 1'-dimethyl-delta8-tetrahydrocannabinol” (J Med Chem, 1998).

Legend:
Mus musculus [1] = organism: Mus musculus; experiment: Tested for the concentration for antinociception as measured by the tail-flick response (TF).; type: functional
Mus musculus [2] = organism: Mus musculus; experiment: Tested for the concentration that shows hypothermia as changes in rectal temperature (RT).; type: functional
Cannabinoid receptor 1 = Cannabinoid receptor 1 (Homo sapiens, UniProt P21554); experiment: Evaluated for its binding affinity towards Cannabinoid receptor 1 (CB1)
Mus musculus [3] = organism: Mus musculus; experiment: Tested for the concentration for the inhibition of spontaneous activity (SA).; type: functional
Mus musculus [4] = organism: Mus musculus; experiment: Tested for the concentration that shows ring immobility (RI).; type: functional
Mus musculus [5] = experiment: The compound was tested for the concentration for the inhibition of spontaneous activity (SA) at a dose of 100 mg/kg.; type: functional
Method in brief: (§1)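 Mice, single intravenous tail-vein dose in ethanol:emulphor:saline 1:1:18 at 0.1 mL/10 g. Several measures were taken in the same mouse. SA is % of control activity, and TF is %MPE with a 10-s maximum latency. Effect is expressed as percent of the Δ9-THC maximum (90% for SA, 100% for TF).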

Mus musculus [6] = experiment: The compound was tested for the concentration for antinociception as measured by the tail-flick response (TF) at a dose of 60 mg/kg.; type: functional; method in brief: as §1
Mus musculus [7] = experiment: The compound was tested for the concentration for the inhibition of spontaneous activity (SA) at a dose of 30 mg/kg.; type: functional; method in brief: as §1
Mus musculus [8] = experiment: The compound was tested for the concentration for antinociception as measured by the tail-flick response (TF) at a dose of 30 mg/kg.; type: functional; method in brief: as §1
Mus musculus [9] = experiment: The compound was tested for the concentration that shows hypothermia as changes in rectal temperature (RT) at a dose of 30 mg/kg.; type: functional
Method in brief: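 Mice, single intravenous tail-vein dose in ethanol:emulphor:saline 1:1:18 at 0.1 mL/10 g. Rectal temperature change (Δ°C) was measured in the same mouse as the other behavioural measures.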

Chain of Cannabinoid receptor 1 (P21554 whole entry): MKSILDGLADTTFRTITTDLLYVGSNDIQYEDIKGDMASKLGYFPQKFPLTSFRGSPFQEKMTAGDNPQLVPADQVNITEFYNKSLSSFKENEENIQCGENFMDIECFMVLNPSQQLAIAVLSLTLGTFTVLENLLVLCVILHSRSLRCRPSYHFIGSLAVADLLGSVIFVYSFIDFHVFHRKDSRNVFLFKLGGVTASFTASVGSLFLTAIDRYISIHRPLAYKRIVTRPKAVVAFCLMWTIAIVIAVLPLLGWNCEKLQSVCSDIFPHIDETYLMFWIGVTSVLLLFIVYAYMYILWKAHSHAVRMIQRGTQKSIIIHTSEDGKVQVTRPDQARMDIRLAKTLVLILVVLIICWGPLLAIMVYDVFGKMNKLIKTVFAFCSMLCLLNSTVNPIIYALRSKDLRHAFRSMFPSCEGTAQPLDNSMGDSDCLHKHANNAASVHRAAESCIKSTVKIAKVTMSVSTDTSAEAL

| SMILES | ED50 (Mus musculus [1]) [mg/kg] | ED50 (Mus musculus [2]) [mg/kg] | Ki (Cannabinoid receptor 1) [µM] | ED50 (Mus musculus [3]) [mg/kg] | ED50 (Mus musculus [4]) [mg/kg] | inhibition in vivo at 100 mg/kg (Mus musculus [5]) [%] | inhibition in vivo at 60 mg/kg (Mus musculus [6]) [%] | inhibition in vivo at 30 mg/kg (Mus musculus [7]) [%] | inhibition in vivo at 30 mg/kg (Mus musculus [8]) [%] | inhibition in vivo at 30 mg/kg (Mus musculus [9]) [%] |
| --- | --- | --- | --- | --- | --- | --- | --- | --- | --- | --- |
| CC1=CC[C@@H]2[C@@H](C1)c1c(O)cc(C(C)(C)CCCCCC#N)cc1OC2(C)C | 0.01 | 0.005 | 0.0006 | 0.006 | – | – | – | – | – | – |
| CC1=CC[C@@H]2[C@@H](C1)c1c(O)cc(C(C)(C)CCCCC#N)cc1OC2(C)C | 0.0047 | 0.19 | 0.00036 | 0.007 | 0.095 | – | – | – | – | – |
| CC1=CC[C@@H]2[C@@H](C1)c1c(O)cc(C(C)(C)CCCCC(C#N)c3ccccc3)cc1OC2(C)C (stereo not given in full) | 1.4 | 4.2 | 0.0092 | 6.51 | 5.05 | – | – | – | – | – |
| CC1=CC[C@@H]2[C@@H](C1)c1c(O)cc(C(C)(C)CCCCOc3ccc(C#N)cc3)cc1OC2(C)C | 1.15 | 4.24 | 0.003 | 0.1 | – | – | – | – | – | – |
| CC1=CC[C@@H]2[C@@H](C1)c1c(O)cc(C(C)(C)CCCCC(=O)N(C)C)cc1OC2(C)C | 0.031 | 0.12 | 0.00086 | 0.0015 | – | – | – | – | – | – |
| CCCCCc1cc(O)c2c(c1)OC(C)(C)[C@@H]1CCC(C)=C[C@@H]21 [DRONABINOL] | 1.4 | 1.4 | – | 1 | 1.5 | – | – | – | – | – |
| CC1=CC[C@@H]2[C@@H](C1)c1c(O)cc(C(C)(C)CCCCC(=O)NCCc3ccc(S(N)(=O)=O)cc3)cc1OC2(C)C | > 100 | > 100 | 0.029 | – | > 100 | 60 | – | – | – | – |
| CC1=CC[C@@H]2[C@@H](C1)c1c(O)cc(C(C)(C)CCCCC(=O)NCc3ccc(S(N)(=O)=O)cc3)cc1OC2(C)C | – | 37 | 0.06 | 31 | – | – | 60 | – | – | – |
| CC1=CC[C@@H]2[C@@H](C1)c1c(O)cc(C(C)(C)CCCCC(=O)NN3CCCCC3)cc1OC2(C)C | 0.16 | 0.17 | 0.0012 | 0.04 | – | – | – | – | – | – |
| CC1=CC[C@@H]2[C@@H](C1)c1c(O)cc(C(C)(C)CCCC(O)C#N)cc1OC2(C)C (stereo not given in full) | 0.11 | 1.5 | 0.013 | 0.52 | 1.07 | – | – | – | – | – |
| CC1=CC[C@@H]2[C@@H](C1)c1c(O)cc(C(C)(C)CCCCC(=O)Nc3ccc(Cl)cc3Cl)cc1OC2(C)C | 14 | 3.7 | 0.018 | – | – | – | – | 27 | – | – |
| CCN(CC)C(=O)CCCCC(C)(C)c1cc(O)c2c(c1)OC(C)(C)[C@@H]1CC=C(C)C[C@@H]21 | 0.1 | 0.4 | 0.013 | 0.09 | – | – | – | – | – | – |
| CCCCCCC(C)(C)c1cc(O)c2c(c1)OC(C)(C)[C@@H]1CC=C(C)C[C@@H]21 | 0.04 | 0.04 | 0.00077 | 0.07 | 0.05 | – | – | – | – | – |
| CC1=CC[C@@H]2[C@@H](C1)c1c(O)cc(C(C)(C)CCCCC(=O)Nc3ccc(Cl)cc3)cc1OC2(C)C | – | – | 0.187 | – | – | – | – | 39 | 15 | -1.6 |
| CC1=CC[C@@H]2[C@@H](C1)c1c(O)cc(C(C)(C)CCCCC(=O)Nc3ccc(S(N)(=O)=O)cc3)cc1OC2(C)C | 3.2 | 1.7 | 0.019 | 2.03 | – | – | – | – | – | – |
